From ChEMBL document CHEMBL4732211, “Multifunctional agents based on benzoxazolone as promising therapeutic drugs for diabetic nephropathy” (Eur J Med Chem, 2021) come the findings set out here.

Activity calls are given as the source filed them. The rule behind the calls is not given here.

Test [1] has as its target Aldo-keto reductase family 1 member B1 (Rattus norvegicus, UniProt P07943). The test is described as follows: Inhibition of Wistar rat lens ALR2 assessed as reduction in NADPH oxidation using D,L-glyceraldehyde and NADPH as substrate preincubated for 10 mins followed by substrate addition and measured for 4 mins by spectrophotometric analysis. In kind it is tissue-based.

Test [2] deals with Aldo-keto reductase family 1 member A1 (Rattus norvegicus, UniProt P51635). The test is described as follows: Inhibition of Wistar rat kidney ALR1 assessed as reduction in NADPH oxidation using sodium D-glucuronate and NADPH as substrate preincubated for 10 mins followed by substrate addition and measured for 4 mins by spectrophotometric analysis. In kind it is tissue-based.
Aldo-keto reductase family 1 member A1, sequence (P51635 whole entry, looked up): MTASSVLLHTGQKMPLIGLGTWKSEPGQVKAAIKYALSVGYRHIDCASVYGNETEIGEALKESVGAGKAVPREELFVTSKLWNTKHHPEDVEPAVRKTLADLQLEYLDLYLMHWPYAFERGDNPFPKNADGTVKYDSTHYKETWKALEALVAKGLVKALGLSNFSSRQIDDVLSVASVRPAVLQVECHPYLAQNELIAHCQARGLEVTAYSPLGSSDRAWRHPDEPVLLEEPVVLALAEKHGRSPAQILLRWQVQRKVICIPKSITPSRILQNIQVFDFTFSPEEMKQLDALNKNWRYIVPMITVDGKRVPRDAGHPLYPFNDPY
The species entered for test [3] is Rattus norvegicus. The test is described as follows: Selectivity index, ratio of IC50 for Wistar rat kidney ALR1 to IC50 for Wistar rat lens ALR2. An outline of the steps: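 Aldose reductases (ALR2, ALR1) prepared from Wistar rats (200-250 g). NADPH loss followed at 340 nm for 4 min after substrate start, following 10 min preincubation. ALR2: pH 6.2 phosphate, 30 °C, NADPH 0.10 mM, D,L-glyceraldehyde 10 mM. ALR1: pH 7.2, 37 °C, NADPH 0.12 mM, D-glucuronate 20 mM. 0.5% DMSO; non-enzymatic rate subtracted. IC50 from log dose-response with ≥3 concentrations (20-80% inhibition), triplicate.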

Test [4] is described as follows: Antioxidant activity assessed as DPPH radical scavenging activity at 10 uM after 30 mins by spectrophotometric analysis. In kind it is functional. An outline of the steps: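 DPPH in methanol (1 mL, 0.025 mg/mL) plus methanol 1.9 mL and compound in methanol, final 100, 50 and 10 µM; absorbance at 517 nm. Scavenging % = 1 − (A_sample − A_blank)/A_control, where the blank is compound without DPPH. Trolox reference.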
A general note: Loss of DPPH colour is used to gauge radical scavenging.

The test system of test [5] is Mus musculus. Nature of the test: Inhibition of polyol pathway in STZ-induced Kunming mouse model of diabetes assessed as decrease in sorbitol level in kidney cortex at 80 mg/kg, po administered daily via gavage for 8 weeks and measured at 6 hrs post-final drug dose by fluorospectrophotometric analysis. In kind it is functional.
In test [6] the test system is Mus musculus. Nature of the test: Antioxidant activity in STZ-induced diabetic Kunming mouse assessed as reduction in liver MDA level at 80 mg/kg, po administered daily via gavage for 8 weeks and measured at 6 hrs post-final drug dose relative to STZ-treated group. In kind it is functional. Particulars: 1344 h.
For test [7], the system named is Mus musculus. Nature of the test: Reno-protective activity in STZ-induced Kunming mouse model of diabetes assessed as reduction in albumin to creatinine ratio at 80 mg/kg, po administered daily via gavage for 8 weeks. In kind it is functional.
The test system of test [8] is Mus musculus. The test is described as follows: Reno-protective activity in STZ-induced Kunming mouse model of diabetes assessed as reduction in urinary total protein excretion at 80 mg/kg, po administered daily via gavage for 8 weeks and measured at week 4 relative to control. In kind it is functional.
Test [9] concerns Mus musculus. The test is described as follows: Reno-protective activity in STZ-induced Kunming mouse model of diabetes assessed as reduction in urinary total protein excretion at 80 mg/kg, po administered daily via gavage for 8 weeks and measured at week 6 relative to control. In kind it is functional.
In test [10] the test system is Mus musculus. The test is described as follows: Reno-protective activity in STZ-induced Kunming mouse model of diabetes assessed as reduction in urinary total protein excretion at 80 mg/kg, po administered daily via gavage for 8 weeks and measured at week 8 relative to control. In kind it is functional.
Test [11] deals with Mus musculus. The test is described as follows: Antidiabetic activity in STZ-induced Kunming mouse model of diabetes assessed as reduction in blood glucose level at 80 mg/kg, po administered QD via gavage for 4 weeks and measured at week 2 to 4. In kind it is functional, organism-based. Particulars: time 2-4 weeks.

Turning to `COc1ccc(-c2cccc3c2oc(=O)n3CC(=O)O)cc1OC`, the results for the IC50 in test [1] and in [2] were 0.0635 µM and 32.4 µM, respectively. Moreover, the Ratio IC50 in test [3] was 510.

For `O=C(O)Cn1c(=O)oc2c(-c3ccc(-c4ccccc4)cc3)cccc21`, the IC50 in [1] was 0.0754 µM; in [2], 6.2 µM. The Ratio IC50 in test [3] was 82.

For `O=C(O)Cn1c(=O)oc2c(-c3ccc(-c4ccc5ccccc5c4)cc3)cccc21`, the IC50 in [1] was 0.023 µM; in test [2] it was 8.9 µM. In addition, the Ratio IC50 in test [3] is 387.

Regarding `COc1ccc(CCc2cccc3c2oc(=O)n3CC(=O)O)cc1`, the IC50 in [1] was 0.125 µM; in [2] it was 174 µM. Further, the Ratio IC50 in test [3] was found to be 1390.

On to `O=C(O)Cn1c(=O)oc2cccc(/C=C/c3ccccc3)c21`, for which the IC50 is 55 µM in test [1] and 363 µM in [2]. Also, in test [3], the Ratio IC50 turned out to be 6.6.

As to `O=C(O)Cn1c(=O)oc2ccc(/C=C/c3ccccc3)cc21`, the IC50 in test [1] is 0.226 µM; in test [2], 17.4 µM. The Ratio IC50 in [3] was 77.

For `O=C(O)Cn1c(=O)oc2c(-c3ccc(O)c(O)c3)cccc21`, the IC50 was 0.387 µM in test [1] and 6.6 µM in [2]. In addition, in test [3], the Ratio IC50 worked out at 17. In test [4], the Activity was determined as 61.7%.

For the compound `O=C(O)Cn1c(=O)oc2c(/C=C/c3ccc(C(F)(F)F)cc3)cccc21`, the IC50 in [1] worked out at 0.143 µM; in test [2], 2880 µM. The Ratio IC50 in test [3] was 20100.

`O=C(O)Cn1c(=O)oc2cc(/C=C/c3ccc(O)cc3)ccc21`: the IC50 stood at 0.0465 µM in test [1] and 575 µM in test [2]. In test [3], the Ratio IC50 amounted to 12400.

With `O=C(O)Cn1c(=O)oc2c(-c3ccc(-c4cccc5ccccc45)cc3)cccc21`, the IC50 in [1] came to 0.0224 µM; in test [2], 45.7 µM. For the same compound, in [3], the Ratio IC50 worked out at 2040.

With `COc1ccc(-c2cccc3c2oc(=O)n3CC(=O)O)c(OC)c1`, the IC50 in test [1] stood at 0.0855 µM; in test [2] it was 72.4 µM. Moreover, in test [3], the Ratio IC50 turned out to be 847.

For the compound `O=C(O)Cn1c(=O)oc2c(-c3ccccc3)cccc21`, the IC50 was 0.149 µM in test [1] and 447 µM in test [2]. The Ratio IC50 in [3] was 3000.

Take `COc1ccc(-c2cccc3c2oc(=O)n3CC(=O)O)cc1`: the figures for the IC50 in test [1] and in test [2] were 0.0238 µM and 1.05 µM, respectively. Moreover, in test [3], the Ratio IC50 was determined as 44.

As for `CN(C)C(=N)NC(=N)N` [METFORMIN], the inhibition result in [5] is “inactive”. The inhibition in vivo at 80 mg/kg in test [6] came out at 43%; in test [8] (672 h, time 4 weeks) it was 6%; in test [9] (1008 h, time 6 weeks) it was 41%; in [10] (1344 h), 18%. Besides, the inhibition entry in test [7] was “Active”.

`O=C(O)Cn1c(=O)oc2c(/C=C/c3ccccc3)cccc21`: the results for the IC50 in test [1] and in test [2] were 0.0547 µM and 1700 µM, respectively. In addition, the Ratio IC50 in test [3] stood at 31000.

Regarding `O=C(O)Cn1c(=O)oc2c(-c3ccc(CO)cc3)cccc21`, the 50% inhibitory concentration (IC50) in test [1] stood at 0.0245 µM; in test [2], 30.9 µM. Further, in test [3], the Ratio IC50 amounted to 1260.

In the case of `CC(/C=C1\SC(=S)N(CC(=O)O)C1=O)=C\c1ccccc1`, the inhibition result in [5] is “Active”. Besides, the inhibition in vivo at 80 mg/kg in test [6] was found to be 65%. The result in [7], in test [11], in test [8] (time 4.0 weeks), in [9] (time 6.0 weeks) and in [10] was inactive.

With `O=C(O)Cn1c(=O)oc2cc(/C=C/c3ccccc3)ccc21`, the IC50 in [1] was found to be 0.0657 µM; in test [2], 2.57 µM. In addition, in test [3], the Ratio IC50 was 39.

Consider `O=C(O)Cn1c(=O)oc2c(/C=C/c3ccc(O)c(O)c3)cccc21`, for which the 50% inhibitory concentration (IC50) was 0.0454 µM in test [1] and 0.79 µM in test [2]. Moreover, the Ratio IC50 in [3] worked out at 17. In addition, the Activity in [4] was 22.7%.

Consider `COc1cc(CCc2cccc3c2oc(=O)n3CC(=O)O)ccc1O`, for which the results for the IC50 in [1] and in test [2] were 0.0901 µM and 15.5 µM, respectively. For the same compound, the Ratio IC50 in [3] turned out to be 172. Further, the Activity in test [4] came out at 22.7%.

Consider `O=C(O)Cn1c(=O)oc2c(-c3ccc(C(F)(F)F)cc3)cccc21`, for which the IC50 in test [1] came to 0.0097 µM; in test [2], 14.4 µM. Moreover, the Ratio IC50 in [3] was 1480.

As to `COc1ccc(/C=C/c2cccc3c2oc(=O)n3CC(=O)O)cc1`, the IC50 in test [1] was found to be 0.0106 µM; in test [2] it was 6.3 µM. Moreover, in test [3], the Ratio IC50 came to 594.

On to `O=C(O)Cn1c(=O)oc2c(/C=C/c3ccc(O)cc3)cccc21`, for which the IC50 in [1] turned out to be 0.0348 µM; in test [2], 67.6 µM. For the same compound, the Ratio IC50 in [3] worked out at 1940. Besides, the Activity in test [4] amounted to 22.7%.

Take `COc1ccc(/C=C/c2cccc3c2oc(=O)n3CC(=O)O)cc1OC`: the results for the IC50 in test [1] and in test [2] were 0.0338 µM and 29.5 µM, respectively. Also, the Ratio IC50 in [3] is 873.

On to `CC(C)(C)c1ccc(-c2cccc3c2oc(=O)n3CC(=O)O)cc1`, for which the IC50 in [1] is 0.0212 µM; in test [2], 174 µM. The Ratio IC50 in test [3] turned out to be 8200.

As usually defined, the IC50 is the concentration that gives 50% inhibition. What is called inhibition in vivo is the percentage by which the read-out fell short of the control.
